The structures appear in SMILES notation. Where a SMILES comes first, the peptide text is derived from it. [ ]: non-standard residue; d: D form. The star is where a group is joined. 1Nal = N[C@@H](Cc1cccc2ccccc12)C(=O)O; Leu(ol) = CC(C)C[C@H](N)CO; Cbz = O=C(OCc1ccccc1)*

The inhibition is the percentage by which the read-out fell short of the control. The low end stands for a response near the control, the high end for a response far below the control. A word on the IC50: it is the concentration that gives 50% inhibition. A high value points to weaker potency in that assay.

The first test deals with T1, Renin (Homo sapiens) (UniProt P00797).
T1 sequence (whole entry): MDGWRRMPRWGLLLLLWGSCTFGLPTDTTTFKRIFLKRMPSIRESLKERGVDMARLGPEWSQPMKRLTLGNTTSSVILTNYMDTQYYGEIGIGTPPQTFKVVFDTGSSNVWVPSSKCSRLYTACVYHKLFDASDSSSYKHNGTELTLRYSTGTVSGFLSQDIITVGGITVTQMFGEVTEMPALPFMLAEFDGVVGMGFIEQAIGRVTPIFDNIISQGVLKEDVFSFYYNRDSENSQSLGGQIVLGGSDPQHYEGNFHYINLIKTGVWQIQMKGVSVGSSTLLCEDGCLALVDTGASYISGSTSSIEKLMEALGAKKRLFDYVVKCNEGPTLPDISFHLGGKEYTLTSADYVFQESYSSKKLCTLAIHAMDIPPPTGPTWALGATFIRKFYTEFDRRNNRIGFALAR
Description: Tested for the inhibition of human plasma renin at 10e-4 M concentration.
For the compound `CC(C)C[C@@H](CO)NC(=O)[C@H](Cc1c[nH]cn1)NC(=O)[C@H](Cc1ccccc1)NC(=O)OCc1ccccc1` (HELM PEPTIDE1{[O=C(OCc1ccccc1)[*:2]].F.H.[CC(C)C[C@@H](CO)N[*:1]]}$$$$V2.0), the inhibition was 22%.

The target in the next test is T2, Renin (Homo sapiens, UniProt P00797).
T2 sequence (P00797 whole entry): T1 sequence (whole entry)
As to the kind of experiment: Tested for the inhibition of human plasma renin. In outline: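 Lyophilized human plasma with 0.1% EDTA, incubated with phenylmethanesulfonyl fluoride, maleate buffer (pH 6.0) and inhibitor in 1% Tween 80/water vehicle, 90 min at 37 °C. Angiotensin I generated was measured by radioimmunoassay kit. Percent inhibition came from inhibitor versus control plasma renin activity. IC50 was estimated graphically from 3–4 inhibitor concentrations plotted on a semilog scale.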
The compound `CC[C@H](C)[C@H](NC(=O)[C@@H](CC(=O)[C@H](CC(C)C)NC(=O)[C@H](Cc1c[nH]cn1)NC(=O)[C@H](Cc1ccccc1)NC(=O)OC(C)(C)C)C(C)C)C(=O)NCc1ccccn1` returned an IC50 of 3100 nM. This lies in the single-digit micromolar range.
The compound `CC(C)(C)OC(=O)N[C@@H](Cc1ccccc1)C(=O)N[C@@H](Cc1c[nH]cn1)C(=O)N[C@@H](Cc1ccccc1)[C@@H](O)CO` had an IC50 of 2600 nM. This IC50 and that of the compound before are within 1.5-fold of each other.
As for `CC(C)C[C@@H](C=O)NC(=O)[C@H](Cc1c[nH]cn1)NC(=O)[C@H](Cc1cccc2ccccc12)NC(=O)OCc1ccccc1` (Cbz-[1Nal]-His-Leu-aldehyde), the midpoint of inhibition, the IC50, lay at 80 nM. Against the preceding compound, the IC50 is about 32-fold lower.
The same measure, in the same setting: the figure for `CC(C)C[C@@H](CO)NC(=O)[C@H](Cc1c[nH]cn1)NC(=O)[C@H](Cc1cccc2ccccc12)NC(=O)OCc1ccccc1` (Cbz-[1Nal]-His-[Leu(ol)]) is 3600 nM.
Same read-out and setting: the figure for `CC[C@H](C)[C@H](NC(=O)[C@H](C(C)C)[C@@H](O)[C@H](O)[C@H](CC(C)C)NC(=O)[C@H](Cc1c[nH]cn1)NC(=O)[C@H](Cc1ccccc1)NC(=O)OC(C)(C)C)C(=O)NCc1ccccn1` is 350 nM.
`CC(C)C[C@@H](C=O)NC(=O)[C@H](Cc1c[nH]cn1)NC(=O)[C@H](Cc1ccccc1)NC(=O)OCc1ccccc1` (Cbz-Phe-His-Leu-aldehyde) yielded an IC50 of 750 nM. This IC50 lies about 2.1-fold higher than the previous one.
`CC[C@H](C)[C@H](NC(=O)[C@@H](C[C@H](O)[C@H](CC(C)C)NC(=O)[C@H](Cc1c[nH]cn1)NC(=O)[C@H](Cc1ccccc1)NC(=O)OC(C)(C)C)C(C)C)C(=O)NCc1ccccn1` showed an IC50 of 220 nM. This IC50 lies about 3.4-fold lower than the previous one.
On the same count and under the same terms, under `O=C(N[C@@H](Cc1cccc2ccccc12)C(=O)N[C@@H](Cc1c[nH]cn1)C(=O)N[C@@H](Cc1ccccc1)[C@@H](O)CO)OCc1ccccc1` stands 1000 nM; under `CC[C@H](C)CNC(=O)[C@H](C(C)C)[C@@H](O)[C@H](O)[C@H](CC(C)C)NC(=O)[C@H](Cc1c[nH]cn1)NC(=O)[C@H](Cc1ccccc1)NC(=O)OC(C)(C)C`, 3400 nM.

These data come from ChEMBL document CHEMBL1123769, “Renin inhibitors. Design of angiotensinogen transition-state analogues containing novel. (2R,3R,4R,5S)-5-amino-3,4-dihydroxy-2-isopropyl-7-methyloctanoic acid” (J Med Chem, 1987).
